# Measured values: PubChem BioAssay AID449763 (Sanford-Burnham Center for Chemical Genomics, 2010)
# Hit rate of the full screen: of about 330,000 compounds, about 1,100 (0.33%) were called active. The full list was thinned out, with actives kept by preference. Unmarked numbers belong to inactive results.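 How the source made its calls: active means at 10 µM dose, activation of 40% or more, normalized to positive control; inactive means the rest.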
# Test: activators of apoptotic CHOP UPR arm, primary screen, cell-based, CHO-CHOP luciferase reporter, luminescence, uHTS (AID 449763);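 further: 100% = tunicamycin at 10 µg/mL and 0% = DMSO alone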
# Conditions: at 10 µM, stronger effect = higher value, percent of tunicamycin response over DMSO baseline
# In short: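 System: CHO-CHOP luciferase reporter cell line; amount: 500 cells/well; buffer or medium: F12 medium containing 10% fetal bovine serum; incubation: 6 h compound exposure at 37 °C after overnight seeding; measured by: luciferase luminescence after 10 min with Steady-Glo reagent; evaluation: % reporter activation, DMSO baseline versus tunicamycin full activation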
row,Compound,activation
1,Nc1ccccc1SC(C[N+](=O)[O-])c1ccccc1 (stereo unspecified),181% (active)
2,CCN(CC(=O)Nc1cccc(S(=O)(=O)N2CCCCC2)c1)Cc1ccccc1,-0.441%
3,COCCOC(=O)c1c(C)oc2cc(Br)c(OCC(N)=O)cc12,0.018%
4,COc1cc(N=Cc2c(O)c3ccccc3oc2=O)c(OC)cc1Cl,3.5%
5,COc1cc(NC(=O)c2[nH]cnc2C(N)=O)cc(C(=O)Nc2cccc(C(F)(F)F)c2)c1,12.8%
6,O=C(COC(=O)CN1C(=O)C2CCCCC2C1=O)Nc1ccc(F)c(F)c1F (stereo unspecified),1.69%
7,CCn1c(SCC(=O)Nc2cc(C)ccc2C)nnc1-c1cnccn1,-1.53%
8,CC(=O)c1ccc(NC(=O)c2ccc(-n3cncn3)c([N+](=O)[O-])c2)cc1,2.02%
9,CSCCNCc1cn(-c2ccc(F)cc2F)nc1-c1ccccc1C,-1.15%
10,COc1ccc(NC(=O)c2nc(-n3nc(C)cc3C)ccc2Cl)cc1Cl,-0.184%
11,O=C(CN1C(=O)c2cccnc2Oc2ccc(Cl)cc21)Nc1ccc(F)cc1,1.1%
12,COCc1ccc(C(=O)N2CCc3c([nH]c4ccccc34)C2c2ccccn2)s1 (stereo unspecified),-0.769%
13,N#Cc1ccc(Oc2ccc(C(F)(F)F)cc2NC(=O)c2ccc(F)cc2)cc1,-0.147%
14,Cc1ccc2oc(=O)c3cnn(CC(=O)N(Cc4ccco4)C4CCCCC4)c3c2c1,0.347%
15,O=C(Nc1ccc(OC(F)(F)F)cc1)c1ccc2c(c1)no[n+]2[O-],61% (active)
16,CC(=O)Nc1ccc(NC(=O)C(C)OC(=O)c2ccccc2C(=O)c2ccc(Cl)c([N+](=O)[O-])c2)cc1 (stereo unspecified),12.1%
17,Nc1nc(SCC(=O)NN(c2ccccc2)c2ccccc2)n[nH]1,-0.687%
18,O=C(/C=C/Sc1ncn[nH]1)c1ccc(Cl)cc1,-3.23%
19,COc1ccc(OC)c(S(=O)(=O)n2c([N+](=O)[O-])cnc2C)c1,-0.979%
20,CCOc1ccc2nc(Cl)c(C3CC(c4ccccc4)=NN3C(=O)c3cccs3)cc2c1 (stereo unspecified),85.3% (active)
21,C=CCNc1cnn(-c2ccc(C)cc2)c(=O)c1Cl,0.179%
22,CCOc1ccc(NC(=O)c2nc(SCC)ncc2Cl)cc1,0.746%
23,COc1ccccc1N=Cc1c(O)c2ccccc2oc1=O,130% (active)

row,Compound,activation
1,COc1ccc(CCNC(=O)CCc2ccccc2O)cc1OC,-0.118%
2,COc1ccc(C2=NOC(Cn3nc(C(=O)NCc4ccc5c(c4)OCO5)cc3-c3ccccc3)C2)cc1 (stereo unspecified),0.69%
3,COc1ccc(NC(=O)C2=C(C)NC(=O)NC2c2ccccc2[N+](=O)[O-])cc1 (stereo unspecified),-2.61%
4,Cc1cccc(NC(=O)c2nc(S(=O)(=O)Cc3ccccc3)ncc2Cl)c1,-9.27%
5,CSc1nnc(NC(=O)c2nc(S(=O)(=O)Cc3ccc(C)cc3)ncc2Cl)s1,72.6% (active)
6,CC1=CC(C)(C)NC(=S)N1c1ccccc1,0.0762%
7,O=C(O)C1C2C=CC(C2)C1C(=O)NCc1ccccc1 (stereo unspecified),-1.58%
8,COc1cc(C(=O)N/C(=C\c2cn(C)c3ccccc23)C(=O)N2CCOCC2)cc(OC)c1OC,-0.204%
9,CCC(O)CNc1nc(-n2nc(C)cc2C)nc2sc3c(c12)CC(C)(C)OC3 (stereo unspecified),-0.387%
10,Cc1cccc(NC(=O)CN2CCN(C(=O)C3CCN(C(=O)/C=C/c4ccccc4)CC3)CC2)c1C,0.754%
11,Cc1ccc(Oc2nc(-c3ccccn3)nc3ccccc23)cc1,48.5% (active)
12,COc1ccc(S(=O)(=O)NC(C)C(=O)N2CCCCCC2)cc1 (stereo unspecified),-2.32%
13,CCCOC1CCCN(Cc2cn(C)nc2-c2ccccc2F)C1 (stereo unspecified),44.6% (active)
14,CS(=O)(=O)c1ccc(C(=O)OCC(=O)NNC(=O)COc2ccc(Cl)cc2)cc1,-0.907%
15,Nc1nc(COC(=O)CCC(=O)c2ccc(Cl)cc2)nc(Nc2ccccc2)n1,0.238%
16,O=S(=O)(NCC1CCCO1)c1cnc(Cl)c(Cl)c1 (stereo unspecified),4.71%
17,CN(C)c1ccc(/C=N/Nc2cc(N3CCOCC3)nc(N3CCOCC3)n2)cc1,-1.02%
18,COc1ccc(NC(=O)C(CC(C)C)NC(=O)C2CCC(C)CC2)cc1 (stereo unspecified),0.903%
19,Cc1ccc(S(=O)Cc2ccc(C(=O)N3CCN(C4CCCCC4)CC3)o2)cc1 (stereo unspecified),-0.502%
20,COc1ccccc1C(=O)NCc1nnc(SC(C)C(=O)Nc2nccs2)n1C (stereo unspecified),-1.66%
21,COc1ccccc1/C=N/N1CCN(Cc2ccccc2Cl)CC1,-0.532%
22,COc1cc(CC(=O)Nc2nc(-c3ccc(F)c(F)c3)cs2)cc(OC)c1OC,6.97%
23,CC(C)CNC(=S)NNC(=O)c1ccccc1OC(F)F,-0.805%

row,Compound,activation
1,COC(=O)c1sccc1NN1C(=O)c2ccccc2C1=O,-0.357%
2,COc1ccc(-c2c(C(C)=O)c(C)nc3sc4c(=O)n(-c5ccc(C)cc5)nnc4c23)cc1,-0.914%
3,CC(C)=CCC/C(C)=C/C(=O)O,0.467%
4,CNC(=O)c1sc(NCc2ccccc2OC)nc1C,-3.17%
5,CC(=O)c1ccc(Oc2cc(C)nc(-n3nc(C)cc3C)n2)cc1,-1.17%
6,CC1=C(C(N)=O)C(c2ccc(Br)cc2)n2ncnc2N1 (stereo unspecified),-1.48%
7,COc1ccccc1N=C(C)C1=C(O)COC1=O,-0.0733%
8,CC1CCCC(NC(=O)c2cccc(N3CCCC3=O)c2)C1C (stereo unspecified),3.2%
9,S=C1SCN(CCN2CCOCC2)CN1Cc1ccccc1,129% (active)
10,CCC(=O)Nc1sc(C(=O)Nc2ccccc2)c(C)c1C(=O)OC,-0.316%
11,CCOc1cc(NS(=O)(=O)c2ccc(OC)cc2)c(OCC)cc1NC(C)=O,1.17%
12,C=CCN1CN(S(=O)(=O)c2ccc(OC)cc2)c2nc3ccccc3nc21,0.29%
13,NC(=O)C1CCN(C(=O)COc2ccc3c4c(c(=O)oc3c2)CCC4)CC1,1.77%
14,COc1ccc(N=C2SC(C(=O)Nc3ccc(F)cc3)CC(=O)N2C)cc1 (stereo unspecified),-0.141%
15,COc1cc(/C=C2/C(=O)ON=C2C)ccc1OCc1ccccc1F,66.3% (active)
16,CCN(c1ccc(NC(=O)COC(=O)CCc2nc3ccccc3n2-c2ccccc2)cc1)C(C)C,-1.22%
17,O=C(/C=C/c1cccs1)c1cc(Cl)ccc1OC(=O)N1CCOCC1,2.72%
18,Cc1c(NC(=O)CSc2nnnn2-c2ccc(C(=O)O)cc2)c(=O)n(-c2ccccc2)n1C,-0.108%
19,O=C(c1cccs1)N1CCCC(c2nc(-c3ccc(F)cc3)no2)C1 (stereo unspecified),1.93%
20,CCc1ccc(N(C(=O)c2csnn2)C(C(=O)NC2CCCCC2)c2ccncc2)cc1 (stereo unspecified),-1.98%
21,O=C(/C=C/c1ccc([N+](=O)[O-])o1)NNC(=O)c1ccc(F)cc1,129% (active)
22,COc1ccccc1CNS(=O)(=O)c1cc2c3c(c1)CCC(=O)N3CCC2,2.93%
23,C[C@H](C(=O)CC(=O)OC(C)(C)C)[C@H](O)c1ccc(C(F)(F)F)cc1,1.59%

row,Compound,activation
1,Oc1c(CN2CCCC2)cc(COCc2ccccc2)c2cccnc12,37.6%
2,NC(=O)CC[C@@H]1NC(=O)[C@@H]2CCCN2C(=O)c2cc([N+](=O)[O-])cc(F)c2NCCC[C@@H](C(N)=O)NC1=O,-0.0942%
3,CCc1nnc(NC(=O)CSc2nnnn2-c2cccc(C(C)=O)c2)s1,-1.47%
4,Cc1ccc(-c2nnc(-c3ccc(NC(=O)c4cccs4)cc3)o2)cc1,325% (active)
5,Cc1cc(C(=O)CCl)c(C)n1CC1COc2ccccc2O1 (stereo unspecified),174% (active)
6,CCCC(=O)Nc1ccc(C(=O)N/N=C/c2ccc[nH]2)cc1,-0.0357%
7,CC(=O)Nc1ccc(S(=O)(=O)N2CCC(NC(=O)c3ccccc3)CC2)cc1,1.32%
8,COc1ccc(OC)c(-c2csc(NC(=O)C3=NNC(=O)CC3)n2)c1,-1.74%
9,Cc1c(CN2CCC(n3nccc3NC(=O)CCc3ccccc3)CC2)cnn1C,1.65%
10,O=C(CSc1nc(=O)n2ccccc2n1)Nc1ccc2c(c1)OCCO2,0.903%
11,CC1CN(C(=O)c2ccc([N+](=O)[O-])s2)CC(C)O1 (stereo unspecified),1.2%
12,CC1=CC(C)(C)Nc2ccc(OC(=O)CN3C(=O)C4CCCCC4C3=O)cc21 (stereo unspecified),67.7% (active)
13,COc1ccccc1N1CCN(CC(=O)NCCc2ccc(S(N)(=O)=O)cc2)CC1,-1.28%
14,COc1ccc(N2CC(NS(=O)(=O)c3ccc4ccccc4c3)CC2=O)cc1 (stereo unspecified),-0.659%
15,CC1(C)CCSC(/C=C/c2ccccc2)=N1,57.7% (active)
16,CCc1nn(-c2cc(Oc3cccc4ccccc34)nc(-c3ccccc3)n2)c(N)c1C#N,56.7% (active)
17,O=C(N/N=C/c1cccnc1)c1ccc(NC(=O)c2ccc(F)cc2)cc1,1.11%
18,Oc1ccc(/C=N/Nc2ccc(C(F)(F)F)cn2)cc1O,67.4% (active)
19,COc1ccc(-n2cc(CNC3CCOCC3)c(-c3cccc(F)c3)n2)cc1,0.961%
20,CC(C)CNc1ncnc2c1cnn2Cc1ccc(Cl)cc1,2.5%
21,Cc1nn(CC#N)c(=O)n1N(C)c1ncc(C(F)(F)F)cc1Cl,-1.47%
22,Cc1ccc2cc3cc(C(=O)N4CCCCCC4)oc3nc2c1,0.396%
